SENP1 FRET inh – human SENP1 catalytic domain inhibitors, primary screen, biochemical, FRET, uHTS; recombinant SENP1 catalytic domain, CyPet-SUMO1-YPet FRET cleavage; hit rate 0.21% among 360,000; Sentrin-specific protease 1 (Homo sapiens), Q9P0U3; inhibition, % at 10 µM;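 active = inhibition at least 30% at 10 µM, raw YFP signal under a set limit, fluorescence ratio 0.5 to 1.5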;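 also: 0% = enzyme with DMSO and 100% = no enzyme wells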
Target sequence (Q9P0U3 419-644 limits assumed): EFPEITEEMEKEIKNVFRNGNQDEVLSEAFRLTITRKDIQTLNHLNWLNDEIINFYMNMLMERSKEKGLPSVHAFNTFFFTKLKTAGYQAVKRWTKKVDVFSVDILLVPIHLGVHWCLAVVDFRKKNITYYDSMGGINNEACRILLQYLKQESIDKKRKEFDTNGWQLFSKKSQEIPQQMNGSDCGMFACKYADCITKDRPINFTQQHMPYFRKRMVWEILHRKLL
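Test system: human SENP1 catalytic domain; medium: Tris pH 8 buffer plus EDTA, NaCl, BME, BSA, NP40, catalase; incubation: 50 min reaction at room temperature; technique: FRET, CFP and YFP emission; controls: no-enzyme low control and enzyme-plus-DMSO high control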
UCH37 inh – inhibitors of human UCH37 deubiquitinase, primary screen, biochemical, Ub-AMC cleavage, fluorescence; Ubiquitin carboxyl-terminal hydrolase isozyme L5 (Homo sapiens), Q9Y5K5; purified proteasome/UCH37; inhibition, % (no concentration beside the values); hit rate 0.33% among 330,000; AID 588478, 2011;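 active = mean inhibition over replicate wells above about 20%, limit read from the data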;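 also: 0% = compound-free wells with enzyme and 100% = wells lacking proteasome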
Target sequence (Q9Y5K5 whole entry, looked up): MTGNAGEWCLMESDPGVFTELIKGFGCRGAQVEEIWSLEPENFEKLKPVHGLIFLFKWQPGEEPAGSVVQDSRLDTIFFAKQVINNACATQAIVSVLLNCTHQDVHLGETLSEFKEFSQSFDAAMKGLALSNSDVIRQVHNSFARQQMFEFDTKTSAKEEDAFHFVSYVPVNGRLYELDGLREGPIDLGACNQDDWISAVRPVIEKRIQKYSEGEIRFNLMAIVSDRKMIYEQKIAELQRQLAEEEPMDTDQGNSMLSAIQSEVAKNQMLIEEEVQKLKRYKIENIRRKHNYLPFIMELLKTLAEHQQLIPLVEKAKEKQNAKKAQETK
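Material: Human UCH37 enzyme supplied as purified proteasome complex | Schedule: 30 min compound-proteasome preincubation then 25 min substrate reaction, room temperature | Detection: AMC fluorescence from Ub-AMC cleavage, excitation 355 nm, emission 460 nm | Benchmarks: Wells without proteasome as full block, compound-free enzyme plus substrate as uninhibited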
NadD inh – inhibitors of S. aureus NadD, primary screen, biochemical, colorimetric, uHTS; inhibition, % at 20 µM; hit rate 0.78% among 360,000; AID 602399, 2012; purified NadD enzyme, colorimetric absorbance read-out; in the data active = inhibition above about 26%
ATG4B inh – ATG4B protease inhibitors, primary screen, biochemical, fluorescence, uHTS | Cysteine protease ATG4B (Homo sapiens), Q9Y4P1 | ATG4B cleavage of LC3-PLA2, NBD-HPC fluorescence, 1 h | inhibition, % at 8.33 µM | hit rate 0.51% among 340,000; in the data active = inhibition above about 40%
GRIN3A LBD mod – binders of NR3A ligand-binding domain, primary screen, biophysical, differential scanning fluorimetry, uHTS | Glutamate receptor ionotropic, NMDA 3A (GRIN3A) ligand-binding domain | NR3A LBD differential scanning fluorimetry, Tm shift; 0% = protein alone, 100% = glycine-bound protein | Tm shift relative to glycine control, % at 25 µM | hit rate 2.5% among 340,000 | AID 1259313, 2017;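 active = melting temperature shift of at least 10% of the positive control shift, at one fixed dose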
* = called active by the depositor; i = inactive; / = not tested or not shown. This is a sample that favours compounds with a hit; in the whole collection about 3.6% have one here.

SMILES | SENP1 FRET inh | UCH37 inh | NadD inh | ATG4B inh | GRIN3A LBD mod
O=C(CNC(=O)c1cccc(Br)c1)NN=Cc1cc(Br)cc(Br)c1O | / | 0 | / | / | /
CC1CC(=NO)C(C)CN1 (stereo not given) | / | 0 | / | / | /
O=C(Nc1nc(-c2ccc([N+](=O)[O-])cc2)cs1)c1c(F)cccc1F | 4 | 4 | 3 | -5 | -1
CC(=O)ON=C(N)c1ccc(-c2csnn2)cc1 | / | 3 | / | / | /
Oc1cccc(Nc2nc(-c3ccccc3Cl)nc3ccccc23)c1 | -2 | / | -7 | -7 | 17*
CC(CC(=O)NCCN1CCOCC1)=NNC(=O)c1ccncc1 | / | 3 | / | / | /
C=CCNc1nc(NCc2ccccc2)c(C#N)c2c1CN(C)CC2 | -22 | -46 | 1 | -8 | 6
CC(C)(C)c1ccc(NC(=O)COC(=O)c2ccc(NS(=O)(=O)c3ccc(F)c(F)c3)cc2)cc1 | 0 | 2 | 28 | -6 | 30*
O=[N+]([O-])c1ccc(N2CCOCC2)cc1NC(c1ccccc1)c1ccccc1 | 1 | 6 | -2 | 9 | -9
ON=C1CCSc2ccc(F)cc21 | / | -1 | / | / | /
O=C1CCNc2cc3ccccc3cc21 | -21 | -276 | 31* | -1 | -1
O=C(Nc1ccc(-c2noc(COc3ccccc3Cl)n2)cc1)c1ccco1 | 0 | -1 | -1 | 4 | 13*
Cn1c(=O)[nH]c(=O)c2c1nc(N1CCCCCC1)n2Cc1cccc2ccccc12 | 0 | 32* | 7 | -9 | -2
CC1(c2ccc(OC(F)F)cc2)NC(=O)N(/N=C/c2c(O)ccc3ccccc23)C1=O (stereo not given) | -8 | / | 4 | -11 | 12*
O=C(NN=Cc1ccncc1)c1nc2ccccc2c(=O)[nH]1 | / | 6 | / | / | /
O=C(CCCN1C(=O)/C(=C\c2cccs2)SC1=S)Nc1cc([N+](=O)[O-])ccc1O | -2 | 2 | 11 | 4 | 23*
O=C(NN=Cc1ccco1)c1cc(-c2ccccc2)nc2ccccc12 | / | 1 | / | / | /
Cc1ccccc1C(=O)NN=Cc1ccsc1C | / | 7 | / | / | /
CC1=CC(=C(c2ccc(O)c(C)c2)c2ccccc2S(=O)(=O)O)C=CC1=O | / | 15 | / | / | /
COc1ccc(C=NNS(=O)(=O)c2ccc(C)cc2)cc1OC(=O)c1ccc(C)cc1 | / | 5 | / | / | /
CC1(c2nnc(Cc3ccccc3)o2)CC(c2ccc(Cl)cc2)=NO1 (stereo not given) | 2 | 28* | -4 | 1 | 1
Cc1cc(NN=Cc2c(O)ccc3ccccc23)nc(-c2ccccc2O)n1 | / | 1 | / | / | /
NC(=O)NC(=O)COC(=O)c1ccccc1Oc1ccccc1 | 0 | 3 | 0 | 2 | 11*
O=C(CSc1nc2ccccc2c(=O)n1-c1ccccc1)c1c[nH]c2ccccc12 | -5 | / | 19 | 39 | 18*
COc1cc(NC(=O)C2CCCN(S(=O)(=O)c3ccc4[nH]c(=O)ccc4c3)C2)cc(OC)c1 (stereo not given) | 3 | 0 | 5 | -8 | 12*
SMILES | SENP1 FRET inh | UCH37 inh | NadD inh | ATG4B inh | GRIN3A LBD mod
O=S(=O)(c1ccccc1)c1nc(Nc2cccc(O)c2)sc1Cl | 0 | 2 | -3 | -15 | 11*
CCOC(=O)c1sc(Nc2nc3c(OC)cccc3s2)cc1C | -27 | -86 | 0 | -18 | 22*
COc1ccc(N2CCN(S(=O)(=O)CCNC(=O)C3CC3)CC2)cc1 | 3 | 5 | -2 | 9 | 13*
S=C(Nc1cccc(Cl)c1)N1CCN(c2ccccn2)CC1 | 5 | 4 | 3 | -5 | 1
Nc1cccc(NC(=O)c2cccs2)c1 | 0 | 1 | 12 | 3 | -14
CCc1nnc(NS(=O)(=O)c2ccc(NC(=S)NC(=O)/C=C/c3ccc(C(C)C)cc3)cc2)s1 | 3 | 13 | 69* | 33 | 15*
Nc1nonc1-n1nnc(C(=O)N/N=C/c2cccc(Cl)c2)c1-c1cccs1 | 4 | / | -3 | -28 | 27*
COc1cc(C)ccc1OCCOc1c(C)cc(Cl)cc1Cl | 0 | 2 | 6 | -9 | 10*
O=C(NCCc1c[nH]c2ccccc12)Nc1cccc2ccccc12 | -1 | -3 | 6 | -20 | 18*
CCc1nnc(NC(=O)c2ccc(S(=O)(=O)N3CCc4ccccc4C3)cc2)s1 | 1 | 2 | -5 | -8 | -1
CN(C(=O)c1ccc(Br)o1)C1CCS(=O)(=O)C1 (stereo not given) | 2 | 2 | 4 | -16 | -2
CCC(=NNc1ccccc1Cl)c1cnnc(-c2ccccc2)n1 | / | 5 | / | / | /
FC(F)Oc1ccc(NC(=S)NCc2ccccc2)cc1Cl | 1 | 1 | -5 | 36 | -2
Cc1cc(NC(=O)Nc2ccc(Cl)cc2)n(C)n1 | -1 | 2 | -3 | -4 | 2
COc1ccc(/C=C(\CC(=O)O)c2nc3ccccc3s2)cc1O | 3 | -2 | 0 | -9 | 5
Cc1nn(CC(=O)Nc2sc3c(c2C#N)CCC(C(C)(C)C)C3)c(C)c1[N+](=O)[O-] (stereo not given) | 3 | 1 | 24 | 2 | 14*
C(=NNc1nnnn1-c1ccccc1)c1ccncc1 | / | 6 | / | / | /
CC1(C)CC(=O)c2c(O)c(-c3ccccc3)c(=O)n(-c3ccccc3)c2C1 | 2 | -1 | 0 | -6 | 12*
c1ccc(N2CC3COc4ccccc4C3=N2)cc1 (stereo not given) | -27 | / | -1 | 3 | 17*
COc1ccc2[nH]cc(CCn3ccc(O)c(C/C=C/c4ccccc4)c3=O)c2c1 | 1 | 5 | -1 | -6 | 13*
COc1ccc(C(=O)NN=Cc2ccccc2OC(=O)c2ccccc2)cc1 | / | -9 | / | / | /

Screening results from PubChem BioAssay.
